How the values were obtained:
[1] = Cytotoxicity against GFP reporter gene expressing human HOG.R5 cells at 10 ug/mL; format: cell-based; conditions: in the assay text read “20 ug/mL” for “10 ug/mL”
Method in brief: (§1)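 Run in parallel with the anti-HIV assay: HOG.R5 GFP reporter cultures given identical concentrations of test material but no virus; cell viability monitored after 4 days by combined microscopic and fluorometric measurement; CC50 derived.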

[2] = tested on: Human immunodeficiency virus 1; assay: Antiviral activity against HIV1 3B in human HOG.R5 cells by GFP-based reporter gene assay; format: functional, organism-based; conditions: Human immunodeficiency virus 1, 3B
Method in brief: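 HOG.R5 GFP reporter cells in microtiter wells infected with HIV-1 IIIB (2.5 ng/mL p24) in presence of test material; GFP fluorescence read after 4 days to quantify infectivity; IC50 derived.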

[3] = Cytotoxicity against GFP reporter gene expressing human HOG.R5 cells up to 20 ug/mL; format: cell-based; method in brief: as §1
[4] = Cytotoxicity against GFP reporter gene expressing human HOG.R5 cells; format: cell-based; method in brief: as §1

Compound	Activity [1]	IC50 [2]	Activity [3]	CC50 [4]
C=C1CC[C@@H](O)[C@]2(C)CC[C@H](C(C)C)[C@@H](O)[C@H]12	Non-toxic	73.1 µM	Non-toxic	
CC(=O)CC/C(=C/C1=C(C)CCC1=O)C(C)C [LITSEACHROMOLAEVANE B]	Non-toxic	120 µM	Non-toxic	
C=C1CC[C@H](C(C)(C)O)/C=C/[C@@H](C)CCC1=O [LITSEAGERMACRANE]		27.5 µM		63.4 µM
